Results taken from ChEMBL document CHEMBL2321834 (J Med Chem, 2013).
The source made the active and inactive calls. The rule behind the calls is not given here.

What was measured:
[1] = target: Estrogen receptor beta (Homo sapiens) (UniProt Q92731); assay: Displacement of [3H]E2 from human recombinant ERbeta after 1 hr by scintillation counting analysis relative to E2
Outline: (§1)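 Competitive binding assay against ERα and ERβ, with E2 as internal reference.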

[2] = target: T1, Estrogen receptor (Homo sapiens) (UniProt P03372); assay: Displacement of [3H]E2 from human recombinant ERalpha after 1 hr by scintillation counting analysis relative to E2; outline: as §1
T1 sequence (whole entry): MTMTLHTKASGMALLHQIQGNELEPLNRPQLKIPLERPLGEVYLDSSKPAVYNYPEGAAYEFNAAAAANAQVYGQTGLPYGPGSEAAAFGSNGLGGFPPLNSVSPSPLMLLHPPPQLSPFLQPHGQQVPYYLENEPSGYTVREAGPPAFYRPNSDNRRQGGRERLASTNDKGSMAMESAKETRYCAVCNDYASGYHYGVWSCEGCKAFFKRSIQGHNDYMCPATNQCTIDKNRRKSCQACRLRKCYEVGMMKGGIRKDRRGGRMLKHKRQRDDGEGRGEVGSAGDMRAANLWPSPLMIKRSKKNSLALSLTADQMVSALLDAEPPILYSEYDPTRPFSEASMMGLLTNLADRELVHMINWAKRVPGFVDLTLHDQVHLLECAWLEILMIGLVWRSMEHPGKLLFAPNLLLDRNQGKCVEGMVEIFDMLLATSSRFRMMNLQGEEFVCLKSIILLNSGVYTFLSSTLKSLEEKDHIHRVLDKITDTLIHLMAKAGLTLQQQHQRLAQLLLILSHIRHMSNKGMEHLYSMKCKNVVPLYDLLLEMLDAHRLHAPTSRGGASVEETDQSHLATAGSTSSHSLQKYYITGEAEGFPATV

[3] = target: T2, 17-beta-hydroxysteroid dehydrogenase type 1 (Homo sapiens) (UniProt P14061); settings: at 1 µM
T2 sequence (whole entry): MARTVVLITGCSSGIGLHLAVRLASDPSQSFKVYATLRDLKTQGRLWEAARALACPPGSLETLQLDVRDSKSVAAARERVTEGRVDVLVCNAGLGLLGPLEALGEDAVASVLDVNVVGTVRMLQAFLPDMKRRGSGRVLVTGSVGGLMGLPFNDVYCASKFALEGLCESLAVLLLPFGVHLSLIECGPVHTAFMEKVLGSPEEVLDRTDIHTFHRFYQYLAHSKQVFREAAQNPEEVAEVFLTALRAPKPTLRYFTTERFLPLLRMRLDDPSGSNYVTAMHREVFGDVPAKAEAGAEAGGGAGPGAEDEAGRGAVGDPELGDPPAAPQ

[4] = target: T3, 17-beta-hydroxysteroid dehydrogenase type 2 (Homo sapiens) (UniProt P37059); settings: Placenta, Microsomal, at 1 µM
T3 sequence (whole entry): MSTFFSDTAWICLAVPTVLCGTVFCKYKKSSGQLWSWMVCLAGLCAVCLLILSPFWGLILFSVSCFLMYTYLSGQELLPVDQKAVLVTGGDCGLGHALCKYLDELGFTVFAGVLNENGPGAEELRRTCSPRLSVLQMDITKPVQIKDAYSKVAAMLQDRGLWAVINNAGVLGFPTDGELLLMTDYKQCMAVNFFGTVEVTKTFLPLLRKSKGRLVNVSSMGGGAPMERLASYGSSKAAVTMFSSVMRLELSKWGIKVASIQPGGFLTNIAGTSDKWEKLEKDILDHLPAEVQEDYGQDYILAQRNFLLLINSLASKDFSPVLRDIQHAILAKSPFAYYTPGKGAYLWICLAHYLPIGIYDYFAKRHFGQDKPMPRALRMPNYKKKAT

Homo sapiens = species: Homo sapiens; assay: Selectivity ratio of IC50 for 17beta-HSD1 in human placental microsomal fraction to IC50 for 17beta-HSD2 in human placental microsomal fraction; format: microsomes; settings: Microsome
[5] = target: T4, 17-beta-hydroxysteroid dehydrogenase type 2 (Homo sapiens, UniProt P37059); assay: Inhibition of 17beta-HSD2 (unknown origin)
T4 sequence (P37059 whole entry): T3 sequence (whole entry)
Outline: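 Microsomal fraction of human placenta as enzyme source, incubated with tritiated E2, cofactor and inhibitor. Substrate and product separated by HPLC to give percent inhibition. IC50 determined for selected compounds.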

[6] = target: T3, 17-beta-hydroxysteroid dehydrogenase type 2 (Homo sapiens); assay: Inhibition of 17beta-HSD2 in human MDA-MB-231 cells using [3H]E2 as substrate at 1 uM after 6 hrs by HPLC analysis; format: cell-based
[7] = target: T5, Aldo-keto reductase family 1 member C3 (Homo sapiens) (UniProt P42330); assay: Inhibition of human recombinant 17beta-HSD5 expressed in Escherichia coli using [1,2,6,7-3H]A-dione as substrate at 1 uM by scintillation counting analysis
T5 sequence (whole entry): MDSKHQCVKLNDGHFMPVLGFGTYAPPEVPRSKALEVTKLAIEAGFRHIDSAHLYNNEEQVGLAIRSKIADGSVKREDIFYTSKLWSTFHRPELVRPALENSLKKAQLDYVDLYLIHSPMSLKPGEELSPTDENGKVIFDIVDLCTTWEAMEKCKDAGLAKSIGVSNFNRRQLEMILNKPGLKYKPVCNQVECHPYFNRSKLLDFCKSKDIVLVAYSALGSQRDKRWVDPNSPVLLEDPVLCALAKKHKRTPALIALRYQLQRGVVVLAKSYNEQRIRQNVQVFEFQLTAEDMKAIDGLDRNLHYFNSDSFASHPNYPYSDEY

[8] = target: T6, Peroxisomal multifunctional enzyme type 2 (Homo sapiens) (UniProt P51659); assay: Inhibition of human recombinant 17beta-HSD4 SDR domain expressed in Escherichia coli using [6,7-3H]E2 as substrate at 1 uM by scintillation counting analysis
T6 sequence (whole entry): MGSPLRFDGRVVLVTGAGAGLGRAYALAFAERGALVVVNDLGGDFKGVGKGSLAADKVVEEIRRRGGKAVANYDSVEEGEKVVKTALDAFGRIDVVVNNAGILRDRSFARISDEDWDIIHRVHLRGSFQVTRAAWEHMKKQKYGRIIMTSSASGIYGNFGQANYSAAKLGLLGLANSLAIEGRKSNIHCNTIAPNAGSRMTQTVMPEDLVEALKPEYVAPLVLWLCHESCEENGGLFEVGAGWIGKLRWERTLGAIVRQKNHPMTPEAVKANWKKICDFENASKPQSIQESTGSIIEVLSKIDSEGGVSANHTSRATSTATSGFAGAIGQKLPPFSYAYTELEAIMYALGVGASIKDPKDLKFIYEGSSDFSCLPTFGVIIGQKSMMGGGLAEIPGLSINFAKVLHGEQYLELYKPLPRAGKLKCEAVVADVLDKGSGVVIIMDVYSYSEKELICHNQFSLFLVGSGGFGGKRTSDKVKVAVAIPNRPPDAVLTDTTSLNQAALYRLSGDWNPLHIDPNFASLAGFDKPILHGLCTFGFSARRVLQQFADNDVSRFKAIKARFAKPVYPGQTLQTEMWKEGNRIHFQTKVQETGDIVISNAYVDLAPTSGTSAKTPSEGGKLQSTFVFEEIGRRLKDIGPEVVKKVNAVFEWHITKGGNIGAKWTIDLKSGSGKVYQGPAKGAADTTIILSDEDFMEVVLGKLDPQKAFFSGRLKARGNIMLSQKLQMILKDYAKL

[9] = target: T7, 17-beta-hydroxysteroid dehydrogenase type 1 (Homo sapiens, UniProt P14061); assay: Inhibition of 17beta-HSD1 in human placental cytosolic fraction using [3H]E1 as substrate assessed as formation of E2 by HPLC analysis
T7 sequence (P14061 whole entry): T2 sequence (whole entry)

Sequence of Estrogen receptor beta (Homo sapiens) (Q92731 whole entry): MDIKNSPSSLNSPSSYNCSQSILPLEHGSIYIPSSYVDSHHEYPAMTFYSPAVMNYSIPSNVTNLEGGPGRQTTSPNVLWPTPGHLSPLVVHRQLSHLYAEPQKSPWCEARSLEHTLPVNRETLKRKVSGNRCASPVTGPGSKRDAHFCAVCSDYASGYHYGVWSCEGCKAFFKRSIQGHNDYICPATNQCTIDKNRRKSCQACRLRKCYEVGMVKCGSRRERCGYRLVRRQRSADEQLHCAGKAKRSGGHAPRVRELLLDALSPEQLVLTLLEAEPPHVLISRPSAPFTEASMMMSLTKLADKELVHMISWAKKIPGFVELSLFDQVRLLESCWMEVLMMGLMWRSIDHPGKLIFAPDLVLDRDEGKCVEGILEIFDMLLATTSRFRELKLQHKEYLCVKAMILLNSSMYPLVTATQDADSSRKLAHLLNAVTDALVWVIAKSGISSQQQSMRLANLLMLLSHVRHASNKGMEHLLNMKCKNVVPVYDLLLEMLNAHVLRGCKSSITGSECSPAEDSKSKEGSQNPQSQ

| SMILES | RBA [1] [%] | RBA [2] [%] | inhibition [3] [%] | inhibition [4] [%] | other results |
| --- | --- | --- | --- | --- | --- |
| COc1cccc(N(C)C(=O)c2ccc(-c3cccc(C)c3)s2)c1 | < 0.1 | < 0.1 | – | – | – |
| COc1cccc(CCN(C)C(=O)c2ccc(-c3cccc(OC)c3)s2)c1 | – | – | < 10 | 31 | – |
| COc1cccc(CN(C)C(=O)c2ccc(-c3ccccc3OC)s2)c1 | – | – | < 10 | – | – |
| CN(CCc1cccc(O)c1)C(=O)c1ccc(-c2cccc(O)c2)s1 | – | – | 23 | 37 | – |
| COc1cccc(N(C)C(=O)c2ccc(-c3ccccc3)s2)c1 | < 0.1 | < 0.1 | 24 | 82 | Ratio IC50 (Homo sapiens): 21 |
| Cn1nc(-c2cccc(O)c2)nc1-c1ccc(-c2cccc(O)c2)cc1 | – | – | – | – | IC50 [5]: 1.4 µM |
| COc1cccc(-c2ccc(C(=O)N(C)c3cccc(-c4ccccc4)c3)s2)c1 | < 0.1 | < 0.1 | 50 | 83 | Ratio IC50 (Homo sapiens): 8 |
| CN(Cc1cccc(O)c1)C(=O)c1ccc(-c2cccc(O)c2)s1 | – | – | 21 | 70 | Ratio IC50 (Homo sapiens): 14 |
| COc1cccc(N(C)C(=O)c2ccc(-c3cccc(C)c3F)s2)c1 | < 0.1 | < 0.1 | – | – | – |
| COc1cccc(N(C)C(=O)c2ccc(-c3ccc(F)c(OC)c3)s2)c1 | – | – | 17 | 66 | – |
| COc1cccc(-c2ccc(C(=O)N(C)c3cccc(C)c3)s2)c1 | < 0.1 | < 0.1 | < 10 | 87 | Ratio IC50 (Homo sapiens): 55 |
| CN(CCc1cccc(O)c1)C(=O)c1ccc(-c2ccccc2)s1 | – | – | < 10 | 11 | – |
| CN(Cc1cccc(O)c1)C(=O)c1ccc(-c2ccccc2O)s1 | – | – | 16 | 83 | – |
| COc1cccc(CCN(C)C(=O)c2ccc(-c3cccc(F)c3)s2)c1 | – | – | < 10 | < 10 | – |
| C[C@]12CC[C@@H]3c4ccc(O)cc4CC[C@H]3[C@@H]1CC[C@@]21CCCC(=O)O1 | – | – | – | – | IC50 [5]: 0.034 µM |
| CN(Cc1cccc(O)c1)C(=O)c1ccc(-c2cccc(F)c2)s1 | – | – | 20 | 71 | – |
| COc1cccc(-c2cccc(C(=O)N(C)c3cccc(OC)c3)c2)c1 | – | – | < 10 | 64 | – |
| COc1ccc(-c2cccc(C(=O)N(C)Cc3cccc(OC)c3)c2)cc1 | – | – | < 10 | 13 | – |

| SMILES | RBA [1] [%] | RBA [2] [%] | inhibition [3] [%] | inhibition [4] [%] | other results |
| --- | --- | --- | --- | --- | --- |
| COc1cccc(N(C)C(=O)c2ccc(-c3cccc(SC)c3)s2)c1 | < 0.1 | < 0.1 | – | – | – |
| COc1ccc(N(C)C(=O)c2ccc(-c3cccc(OC)c3F)s2)cc1 | – | – | 18 | 49 | – |
| COc1cccc(N(C)C(=O)c2ccc(-c3cccc(N(C)C)c3)s2)c1 | < 0.1 | < 0.1 | 11 | 82 | inhibition [6]: 71%; Ratio IC50 (Homo sapiens): 63 |
| CN(Cc1cccc(O)c1)C(=O)c1cccc(-c2cccc(O)c2)c1 | – | – | 10 | 60 | – |
| COc1cccc(-c2ccc(C(=O)N(C)c3cccc(C)c3)s2)c1F | < 0.1 | < 0.1 | – | – | – |
| CN1C(=O)C[C@@H](c2ccccc2)[C@H]1[C@H](O)c1ccc(-c2cccnc2)s1 | – | – | – | – | inhibition [7]: 88%; inhibition [8]: inactive |
| COc1cccc(N(C)C(=O)c2ccc(-c3ccc(OC)c(F)c3)s2)c1 | < 0.1 | < 0.1 | 15 | 72 | IC50 [9]: > 40 µM |
| COc1cccc(CCN(C)C(=O)c2ccc(-c3ccccc3)s2)c1 | – | – | 11 | 18 | – |
| COc1ccc(-c2ccc(C(=O)N(C)c3cccc(OC)c3)s2)cc1 | < 0.1 | < 0.1 | – | – | – |
| COc1cccc(CN(C)C(=O)c2ccc(-c3cccc(OC)c3)s2)c1 | – | – | < 10 | 63 | – |
| CN(CCc1cccc(O)c1)C(=O)c1ccc(-c2cccc(F)c2)s1 | – | – | 12 | 17 | – |
| COc1cccc(CN(C)C(=O)c2ccc(-c3ccc(C#N)cc3)s2)c1 | – | – | < 10 | < 10 | – |
| COc1cccc(N(C)C(=O)c2ccc(-c3c(F)ccc(OC)c3F)s2)c1 | < 0.1 | < 0.1 | – | – | – |
| COc1cccc(N(C)C(=O)c2ccc(-c3ccc(OC)cc3OC)s2)c1 | < 0.1 | < 0.1 | 30 | 77 | Ratio IC50 (Homo sapiens): 6 |
| Cc1cccc(N(C)C(=O)c2ccc(-c3cccc(O)c3)s2)c1 | < 0.1 | < 0.1 | 24 | 71 | Ratio IC50 (Homo sapiens): 11 |
| COc1cccc(-c2ccc(C(=O)N(C)c3cccc(C(F)(F)F)c3)s2)c1 | < 0.1 | < 0.1 | 13 | 75 | Ratio IC50 (Homo sapiens): 17 |
| COc1cccc(-c2ccc(C(=O)N(C)c3cccc(OC)c3)s2)c1 | < 0.1 | < 0.1 | – | – | – |
